The source made the active and inactive calls. The rule behind the calls is not given here.
Experiments:
[1] = target: T1, Low molecular weight phosphotyrosine protein phosphatase (Homo sapiens, UniProt P24666); experiment: Inhibition of human cloned LMW-PTP isoform 1 expressed in Escherichia coli TB1
T1 sequence (P24666 whole entry): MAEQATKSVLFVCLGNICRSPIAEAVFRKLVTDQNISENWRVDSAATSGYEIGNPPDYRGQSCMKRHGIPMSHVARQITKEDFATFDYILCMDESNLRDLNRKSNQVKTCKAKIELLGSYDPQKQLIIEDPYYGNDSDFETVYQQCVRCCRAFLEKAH

[2] = target: T1, Low molecular weight phosphotyrosine protein phosphatase; experiment: Inhibition of human cloned LMW-PTP isoform 2 expressed in Escherichia coli TB1
[3] = target: T2, Tyrosine-protein phosphatase non-receptor type 1 (Homo sapiens, UniProt P18031); experiment: Inhibition of human cloned PTP1B expressed in Escherichia coli TB1
T2 sequence (P18031 whole entry): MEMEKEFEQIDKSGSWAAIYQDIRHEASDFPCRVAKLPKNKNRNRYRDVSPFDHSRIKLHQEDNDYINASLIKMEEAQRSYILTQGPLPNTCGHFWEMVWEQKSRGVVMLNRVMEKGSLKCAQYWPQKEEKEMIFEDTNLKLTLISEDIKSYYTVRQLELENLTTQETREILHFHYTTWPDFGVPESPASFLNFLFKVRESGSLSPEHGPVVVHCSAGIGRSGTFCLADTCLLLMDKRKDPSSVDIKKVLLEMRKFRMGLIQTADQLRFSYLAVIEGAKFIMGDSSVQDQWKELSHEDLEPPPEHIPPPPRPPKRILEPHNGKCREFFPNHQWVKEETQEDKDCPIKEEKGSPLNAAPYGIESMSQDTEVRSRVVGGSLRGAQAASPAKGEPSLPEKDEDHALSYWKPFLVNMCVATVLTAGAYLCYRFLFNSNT
How it was run: (§1)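 GST-fused human enzymes (LMW-PTP IF1 or IF2, or PTP-1B) expressed in E. coli TB1, affinity-purified, thrombin-cleaved (3 h, 37 °C) and gel-filtered. […] Reaction stopped with 1 M KOH; p-nitrophenol read at 400 nm. Initial rates in triplicate; IC50 fitted to Vi/V° = IC50/(IC50+[I]); single-concentration lines give % inhibition.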

[4] = target: T3, Low molecular weight phosphotyrosine protein phosphatase (Homo sapiens) (UniProt P24666); experiment: Inhibition of human cloned LMW-PTP isoform 1 expressed in Escherichia coli TB1 at 15 uM; how it was run: as §1
T3 sequence (whole entry): T1 sequence (P24666 whole entry)

[5] = target: T4, Tyrosine-protein phosphatase non-receptor type 1 (Homo sapiens) (UniProt P18031); experiment: Inhibition of human cloned PTP1B expressed in Escherichia coli TB1 at 15 uM; how it was run: as §1
T4 sequence (whole entry): T2 sequence (P18031 whole entry)

[6] = target: T3, Low molecular weight phosphotyrosine protein phosphatase (Homo sapiens); experiment: Inhibition of human cloned LMW-PTP isoform 2 expressed in Escherichia coli TB1 at 15 uM; how it was run: as §1
[7] = target: T4, Tyrosine-protein phosphatase non-receptor type 1 (Homo sapiens); experiment: Inhibition of human cloned PTP1B expressed in Escherichia coli TB1 at 20 uM; how it was run: as §1
[8] = target: T3, Low molecular weight phosphotyrosine protein phosphatase (Homo sapiens); experiment: Inhibition of human cloned LMW-PTP isoform 1 expressed in Escherichia coli TB1 at 20 uM; how it was run: as §1
[9] = target: T3, Low molecular weight phosphotyrosine protein phosphatase (Homo sapiens); experiment: Inhibition of human cloned LMW-PTP isoform 2 expressed in Escherichia coli TB1 at 20 uM; how it was run: as §1
[10] = target: T2, Tyrosine-protein phosphatase non-receptor type 1; experiment: Inhibition of human recombinant PTP1B
[11] = target: T1, Low molecular weight phosphotyrosine protein phosphatase; experiment: Inhibition of human cloned LMW-PTP isoform 1 expressed in Escherichia coli TB1 by mixed type inhibition assay
[12] = target: T1, Low molecular weight phosphotyrosine protein phosphatase; experiment: Inhibition of human cloned LMW-PTP isoform 2 expressed in Escherichia coli TB1 by mixed type inhibition assay
[13] = target: T2, Tyrosine-protein phosphatase non-receptor type 1; experiment: Inhibition of human cloned PTP1B expressed in Escherichia coli TB1 by mixed type inhibition assay
[14] = target: Insulin receptor (Homo sapiens) (UniProt P06213); experiment: Activation of human insulin receptor beta expressed in human HepG2 cells assessed as stimulation of receptor phosphorylation at 10 uM after 90 mins by SDS-PAGE; format: cell-based
Insulin receptor (Homo sapiens), sequence (P06213 28-758 limits assumed): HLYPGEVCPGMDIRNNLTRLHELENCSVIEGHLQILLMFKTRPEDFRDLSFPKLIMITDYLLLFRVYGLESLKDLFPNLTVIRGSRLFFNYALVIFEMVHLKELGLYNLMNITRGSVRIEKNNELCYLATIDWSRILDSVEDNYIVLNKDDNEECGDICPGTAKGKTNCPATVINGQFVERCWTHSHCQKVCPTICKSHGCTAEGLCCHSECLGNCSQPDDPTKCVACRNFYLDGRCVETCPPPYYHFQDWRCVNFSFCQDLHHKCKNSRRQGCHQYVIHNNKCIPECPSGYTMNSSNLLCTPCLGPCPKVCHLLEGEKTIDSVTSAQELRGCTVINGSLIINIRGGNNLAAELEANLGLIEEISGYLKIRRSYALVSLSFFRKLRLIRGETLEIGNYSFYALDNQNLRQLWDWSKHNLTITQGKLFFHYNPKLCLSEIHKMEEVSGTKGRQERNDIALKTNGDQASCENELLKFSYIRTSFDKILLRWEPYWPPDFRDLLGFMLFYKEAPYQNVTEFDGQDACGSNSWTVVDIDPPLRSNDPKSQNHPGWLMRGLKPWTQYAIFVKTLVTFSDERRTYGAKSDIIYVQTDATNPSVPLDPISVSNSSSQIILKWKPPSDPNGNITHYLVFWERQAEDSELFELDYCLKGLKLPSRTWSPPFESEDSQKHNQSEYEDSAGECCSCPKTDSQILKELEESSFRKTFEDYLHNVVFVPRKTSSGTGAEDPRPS
Insulin receptor (Homo sapiens), sequence (P06213 763-1382 limits assumed): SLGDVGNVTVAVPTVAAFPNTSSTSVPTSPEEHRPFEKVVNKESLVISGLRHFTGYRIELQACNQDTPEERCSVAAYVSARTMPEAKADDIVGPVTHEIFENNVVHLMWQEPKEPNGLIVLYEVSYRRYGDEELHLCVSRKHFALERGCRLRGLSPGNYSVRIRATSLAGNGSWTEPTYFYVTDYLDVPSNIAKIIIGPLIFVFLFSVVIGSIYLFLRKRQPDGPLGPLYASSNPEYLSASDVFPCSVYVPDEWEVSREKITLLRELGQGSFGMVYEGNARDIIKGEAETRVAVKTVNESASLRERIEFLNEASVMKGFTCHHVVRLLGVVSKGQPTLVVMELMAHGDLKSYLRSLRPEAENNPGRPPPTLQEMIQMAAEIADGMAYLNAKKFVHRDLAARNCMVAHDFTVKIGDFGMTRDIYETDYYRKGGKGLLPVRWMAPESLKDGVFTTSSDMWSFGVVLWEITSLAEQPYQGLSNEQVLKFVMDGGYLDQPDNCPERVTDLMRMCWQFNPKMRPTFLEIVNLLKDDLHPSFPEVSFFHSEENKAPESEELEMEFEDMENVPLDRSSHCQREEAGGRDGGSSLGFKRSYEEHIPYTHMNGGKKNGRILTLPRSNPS
How it was run: (§2)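 HepG2 cells grown in DMEM with 10% bovine calf serum, 37 °C, 5% CO2; subconfluent cells serum-starved 20 h. Inhibitor added to medium at 10 µM final, 90 min, 37 °C; 10 nM insulin, 0.5% DMSO and 10 µM orthovanadate as references. Lysis in SDS Laemmli buffer, SDS-PAGE, Western blot for phospho-IRβ, then stripped and reprobed for phospho-Akt, phosphotyrosine and actin. At least three separate experiments.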

[15] = target: Insulin receptor (Homo sapiens) (UniProt P06213); experiment: Activation of human insulin receptor beta expressed in human HepG2 cells assessed as increase in tyrosine phosphorylation level at 10 uM after 90 mins by SDS-PAGE; format: cell-based; how it was run: as §2
[16] = target: T1, Low molecular weight phosphotyrosine protein phosphatase; experiment: Inhibition of human cloned LMW-PTP isoform 2 expressed in Escherichia coli TB1 by competitive inhibition assay
[17] = target: T1, Low molecular weight phosphotyrosine protein phosphatase; experiment: Inhibition of human cloned LMW-PTP isoform 1 expressed in Escherichia coli TB1 by competitive inhibition assay
[18] = target: Insulin receptor (Homo sapiens) (UniProt P06213); experiment: Activation of human insulin receptor beta expressed in human HepG2 cells assessed as increase in Akt phosphorylation level at 10 uM after 90 mins by SDS-PAGE; format: cell-based; how it was run: as §2

`O=c1c(Cc2ccc(-c3ccc(O)c(O)c3)cc2)c(-c2ccc(O)cc2)oc2ccccc12` gave an IC50 [1] of 14.3 µM, an IC50 [2] of 12.6 µM and an IC50 [3] of 5 µM.
Molecule `O=C(O)c1ccc(-c2ccc(Cc3c(-c4ccc(O)cc4)oc4ccccc4c3=O)cc2)cc1O` has an IC50 [1] of 0.7 µM, an IC50 [2] of 5.7 µM and an IC50 [3] of 0.9 µM.
With `O=c1c(Cc2ccc(-c3ccccc3)cc2)c(CCCc2ccc(O)cc2)oc2cc(O)ccc12` the inhibition [4] was 10%, the inhibition [5] was 0% and the inhibition [6] was 10%.
For `Oc1ccc(-c2ccccc2)cc1O`, the inhibition [7] was 20%, the inhibition [8] was 0% and the inhibition [9] was 0%.
Work on `O=C(O)c1cccc(-c2ccc(Cc3c(-c4ccc(O)cc4)oc4cc(O)ccc4c3=O)cc2)c1` yielded an IC50 [1] of 11.4 µM, an IC50 [2] of 26.8 µM and an IC50 [3] of 6.2 µM.
In the case of `O=c1cc(Cc2ccc(O)cc2)oc2cc(O)ccc12`, the inhibition [4] is reported as 10%, the inhibition [5] is reported as 0% and the inhibition [6] is reported as 10%.
`O=C(c1ccc(O)cc1)c1oc2ccccc2c1-c1ccc(-c2ccc(O)cc2)cc1` gave an IC50 [10] of 1.08 µM.
`O=c1c(Cc2ccc(-c3ccccc3)cc2)c(Cc2ccc(O)cc2)oc2ccc(O)cc12` was tested, and the inhibition [5] was 20%, the IC50 [1] was 8.6 µM and the IC50 [2] was 17.2 µM.
`O=c1c(Cc2cccc(-c3ccc(O)c(O)c3)c2)c(-c2ccc(O)cc2)oc2cc(O)ccc12` showed an inhibition [7] of 50%, an inhibition [8] of 60% and an inhibition [9] of 25%.
In the case of `O=C(O)c1ccc(-c2cccc(Cc3c(-c4ccc(O)cc4)oc4cc(O)ccc4c3=O)c2)cc1O`, the inhibition [7] is reported as 50%, the inhibition [8] is reported as 5% and the inhibition [9] is reported as 10%.
`Oc1ccc(-c2ccccc2)c(O)c1` was tested, and the inhibition [7] was 10%, the inhibition [8] was 0% and the inhibition [9] was 0%.
For `O=c1cc(-c2ccc(O)cc2)oc2cc(O)c(O)cc12`, the inhibition [7] was 10%, the inhibition [8] was 25% and the inhibition [9] was 10%.
In the case of `O=c1c(Cc2ccc(-c3ccc(O)cc3)cc2)c(-c2ccc(O)cc2)oc2cc(O)ccc12`, the IC50 [3] is reported as 17 µM.
With `O=c1c(Cc2ccc(-c3ccccc3)cc2)c(-c2ccc(O)cc2)oc2cc(O)ccc12` the Ki [11] was 2.5 µM, the Ki [12] was 7.8 µM and the inhibition [5] was 4%. For the same molecule, the Ki [13] was 29.1 µM, the IC50 [1] was 5.7 µM and the IC50 [2] was 13.9 µM.
`O=C(O)c1ccc(-c2ccccc2)cc1O` gave an inhibition [7] of 5%, an inhibition [8] of 0% and an inhibition [9] of 0%.
For `O=c1c(Cc2ccc(-c3ccccc3)cc2)c(CCc2ccc(O)cc2)oc2cc(O)ccc12`, the inhibition [5] was 20%, the IC50 [1] was 6.5 µM and the IC50 [2] was 17.3 µM.
`O=c1c(Cc2ccc(-c3ccccc3)cc2)c(-c2ccc(O)cc2)oc2cc(O)c(O)cc12` was tested, and the Activity [14] was “Active”, the Activity [15] was “Active” and the Ki [16] was 0.34 µM. The Ki [17] was 0.27 µM, the IC50 [1] was 1.1 µM and the IC50 [2] was 3 µM. The IC50 [3] was 2 µM.
`O=c1c(Cc2ccccc2)c(Cc2ccc(O)cc2)oc2cc(O)ccc12` was tested, and the inhibition [4] was 10%, the inhibition [5] was 0% and the inhibition [6] was 10%.
With `O=c1c(Cc2ccc(-c3ccccc3)cc2)c(Cc2ccc(O)cc2)oc2cc(O)ccc12` the inhibition [5] was 10%, the IC50 [1] was 5.3 µM and the IC50 [2] was 17.5 µM.
In the case of `O=C(O)c1ccc(-c2ccc(Cc3c(-c4ccc(O)cc4)oc4cc(O)ccc4c3=O)cc2)cc1O`, the Activity [14] is reported as “Active”, the Activity [15] is reported as “Active” and the IC50 [1] is reported as 1.3 µM. The Activity [18] was “Active”, the IC50 [2] was 2.2 µM and the IC50 [3] was 1 µM.
With `O=c1c(Cc2ccc(-c3ccc(O)c(O)c3)cc2)c(-c2ccc(O)cc2)oc2cc(O)ccc12` the Ki [11] was 2.23 µM, the Ki [12] was 2.68 µM and the Activity [14] was “Active”. For the same molecule, the Activity [15] was “Active”, the IC50 [1] was 7.4 µM and the Activity [18] was “Active”. It also gave an IC50 [2] of 12.4 µM and an IC50 [3] of 7.7 µM.
